{"source": "ChEMBL document CHEMBL1123105", "about": "“New bidentates as full inhibitors of enkephalin-degrading enzymes: synthesis and analgesic properties” (J Med Chem, 1985)"}
{"target": "not listed separately", "test": "Inhibitory activity against rat brain Dipeptidyl aminopeptidase using 10 nM of [3H]Leu-enkephalin as substrate", "in_short": "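Membrane-bound dipeptidylaminopeptidase purified from rat brain and aminopeptidase M purified from rabbit kidney were each preincubated 15 min at 25 °C with or without increasing inhibitor concentrations in 50 mM Tris-HCl, pH 7.4. […] The reaction was stopped with HCl after 30 min, and tritiated metabolites were separated on polystyrene beads. IC50 came from log probit analysis of five inhibitor concentrations; mean ± SEM.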", "units": {"IC50": "µM"}}
{"smiles": "CC(NC(=O)C(CC(=O)NO)Cc1ccccc1)C(=O)O", "note": "(stereo unspecified)", "IC50": 0.0021}
{"smiles": "O=CN(O)C(Cc1ccccc1)C(=O)NCC(=O)O", "note": "(stereo unspecified)", "IC50": 232}
{"smiles": "O=CN(O)CC(Cc1ccccc1)C(=O)NCC(=O)O", "note": "(stereo unspecified)", "IC50": 0.305}
{"smiles": "O=C(O)CNC(=O)C(CC(=O)NO)Cc1ccccc1", "note": "(stereo unspecified)", "IC50": 0.021}
{"smiles": "O=C(O)CNC(=O)C(Cc1ccccc1)C(=O)NO", "note": "(stereo unspecified)", "IC50": 3.5}
{"target": "T1, Neprilysin (Rattus norvegicus, UniProt P07861)", "T1 sequence (P07861 whole entry)": "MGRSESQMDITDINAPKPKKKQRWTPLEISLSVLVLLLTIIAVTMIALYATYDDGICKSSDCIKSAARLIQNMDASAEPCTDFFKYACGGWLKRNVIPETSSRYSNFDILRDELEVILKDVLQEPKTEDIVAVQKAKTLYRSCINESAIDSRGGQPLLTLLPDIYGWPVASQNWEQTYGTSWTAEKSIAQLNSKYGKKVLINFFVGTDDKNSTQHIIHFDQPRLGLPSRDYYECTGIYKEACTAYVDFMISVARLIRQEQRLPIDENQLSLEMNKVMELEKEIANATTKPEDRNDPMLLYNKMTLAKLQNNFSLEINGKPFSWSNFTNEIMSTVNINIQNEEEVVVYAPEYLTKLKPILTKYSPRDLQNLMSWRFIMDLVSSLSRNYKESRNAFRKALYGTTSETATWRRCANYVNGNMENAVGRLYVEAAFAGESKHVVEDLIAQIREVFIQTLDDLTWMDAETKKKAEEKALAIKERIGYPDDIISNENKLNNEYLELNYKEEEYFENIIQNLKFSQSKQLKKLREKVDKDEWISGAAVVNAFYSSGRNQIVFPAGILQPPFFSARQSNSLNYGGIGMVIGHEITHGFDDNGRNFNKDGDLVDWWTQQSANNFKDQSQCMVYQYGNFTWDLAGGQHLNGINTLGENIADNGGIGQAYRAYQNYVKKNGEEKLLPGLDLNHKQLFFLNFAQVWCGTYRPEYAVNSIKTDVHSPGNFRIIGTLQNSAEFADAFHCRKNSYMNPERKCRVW", "test": "In vitro inhibition of enkephalinase purified from […].", "in_short": "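Enkephalinase purified from kidney (0.9 ± 0.2 pmol/100 µL final) was preincubated 15 min at 25 °C with or without increasing inhibitor concentrations in 50 mM Tris-HCl, pH 7.4. Tritiated metabolites were separated on polystyrene beads. IC50 came from log probit analysis of five inhibitor concentrations; mean ± SEM of five independent experiments.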", "units": {"IC50": "µM"}}
{"smiles": "CC(NC(=O)C(CC(=O)NO)Cc1ccccc1)C(=O)O", "note": "(stereo unspecified)", "IC50": 0.002}
{"smiles": "O=CN(O)C(Cc1ccccc1)C(=O)NCC(=O)O", "note": "(stereo unspecified)", "IC50": 1.5}
{"smiles": "CC(C)CCNC(=O)CNC(=O)C(Cc1ccccc1)CN(O)C=O", "note": "(stereo unspecified)", "IC50": 0.8}
{"smiles": "O=C(CNC(=O)C(Cc1ccccc1)C(=O)NO)NCc1ccccc1", "note": "(stereo unspecified)", "IC50": 0.75}
{"smiles": "O=CN(O)CC(Cc1ccccc1)C(=O)NCC(=O)O", "note": "(stereo unspecified)", "IC50": 0.01}
{"smiles": "O=C(O)CNC(=O)C(CC(=O)O)Cc1ccccc1", "note": "(stereo unspecified)", "IC50": 0.8}
{"smiles": "CC(C)CCNC(=O)CNC(=O)C(CC(=O)NO)Cc1ccccc1", "note": "(stereo unspecified)", "IC50": 0.6}
{"smiles": "O=CN(O)CC(Cc1ccccc1)C(=O)NCC(=O)NCc1ccccc1", "note": "(stereo unspecified)", "IC50": 1.2}
{"smiles": "COC(=O)CNC(=O)C(Cc1ccccc1)CN(O)C=O", "note": "(stereo unspecified)", "IC50": 0.35}
{"smiles": "O=C(O)CNC(=O)C(CNO)Cc1ccccc1", "note": "(stereo unspecified)", "IC50": "> 0.001"}
{"smiles": "CC(C)CCNC(=O)CNC(=O)C(Cc1ccccc1)C(=O)NO", "note": "(stereo unspecified)", "IC50": 0.85}
{"smiles": "O=C(O)CNC(=O)C(Cc1ccccc1)C(=O)O", "note": "(stereo unspecified)", "IC50": 0.7}
{"smiles": "CC(C)CCNC(=O)CNC(=O)C(Cc1ccccc1)N(O)C=O", "note": "(stereo unspecified)", "IC50": 0.03}
{"smiles": "COC(=O)CNC(=O)C(Cc1ccccc1)C(=O)NO", "note": "(stereo unspecified)", "IC50": 0.001}
{"target": "T1, Neprilysin", "test": "50% inhibitory activity against enkephalinase purified from rabbit kidney with [3H]D-Ala2-Leu-enkephalin (20 nM) as substrate.", "units": {"IC50": "µM"}}
{"smiles": "C[C@H](NC(=O)[C@H](CC(=O)NO)Cc1ccccc1)C(=O)O", "IC50": 0.0018}
{"smiles": "C[C@H](NC(=O)[C@@H](CC(=O)NO)Cc1ccccc1)C(=O)O", "note": "(racemic) [KELATORPHAN]", "IC50": 0.0017}
